# Compound activity as filed in PubChem BioAssay.
# Compounds with a hit are over-represented: about 1.9% of the library has one in this group of screens.
# PLC-gamma1 inh – blocks human PLC-gamma1 enzyme activity | actives 0.84% (n = 370,000) | purified PLC-gamma1, fluorogenic substrate, fluorescence | inhibition, % at 12.2 µM | P19174; in the data active = inhibition above about 9.5%
# PLC-beta3 inh – PLC-beta3 (human) inhibition, primary screen | Purified PLC-beta3, fluorogenic substrate, fluorescence | inhibition, % at 12.2 µM | actives 0.18% (n = 370,000) | AID 720704; in the data active = inhibition above about 11%;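 also: 0% = median of compound wells on plate and 100% = full blocker control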
# sPLA2-III inh – Blocks human group III sPLA2 activity | AID 743126 | QFRET BODIPY PC-A2 liposome hydrolysis, fluorescence | Q9NZ20 | inhibition, % at 12.2 µM | actives 0.56% (n = 370,000);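 active = inhibition above mean plus 3 SD of compounds lying within the high and low control bounds, cut at about 19% in these data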;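 also: 0% = median of test compound wells and 100% = no enzyme DMSO wells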
# ASAP1 GAP inh – inhibitors of human ASAP1 ArfGAP activity; Q9ULH1; ASAP1-stimulated ARF1 GTP hydrolysis, GDP FP detection; inhibition, % at 16.5 µM; actives 0.19% (n = 360,000); in the data active = inhibition above about 25%;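 also: 0% = vehicle with enzyme and substrate and 100% = no enzyme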
# Target sequence (Q9ULH1 325-724 limits assumed): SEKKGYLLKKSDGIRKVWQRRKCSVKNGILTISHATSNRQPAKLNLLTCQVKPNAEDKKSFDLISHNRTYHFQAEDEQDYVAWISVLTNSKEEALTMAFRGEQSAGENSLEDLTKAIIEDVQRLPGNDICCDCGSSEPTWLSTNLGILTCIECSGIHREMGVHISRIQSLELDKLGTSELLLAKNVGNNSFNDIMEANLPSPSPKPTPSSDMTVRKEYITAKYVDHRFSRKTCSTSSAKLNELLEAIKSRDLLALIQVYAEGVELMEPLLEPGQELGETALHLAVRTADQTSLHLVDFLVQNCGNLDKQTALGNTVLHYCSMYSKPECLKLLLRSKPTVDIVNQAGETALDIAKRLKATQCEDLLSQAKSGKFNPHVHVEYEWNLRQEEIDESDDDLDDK
# ARFGAP1 inhibitor – inhibitors of rat ARFGAP1; Arfgap1-stimulated ARF1 GTP hydrolysis, GDP FP detection; actives 0.26% (n = 360,000); inhibition, % at 16.5 µM; Q62848;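 active = inhibition above a per-plate limit, mean inhibition of low control wells plus 3 SD, cut at about 25% in these data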;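 also: 0% = DMSO wells with enzyme and 100% = wells lacking Arfgap1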
#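 Replicates: Single well per compound | Assay system: Truncated rat Arfgap1 GAP domain | Control set: No-Arfgap1 wells (100%) versus DMSO full-reaction wells (0%) | Times: Enzyme reaction 120 min at 25 °C after 20 min preincubation | Reagent: Human ARF1(Δ1-17)-GTP substrate | Measured by: Tracer-displacement fluorescence polarization with EDTA stop, 620/688 nm | Measure: Percent inhibition of Arfgap1-stimulated GTP hydrolysis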
# sPLA2 confirm – human GIII-sPLA2 inhibition, confirmation. inhibition, % at 12.2 µM. recombinant hGIII-sPLA2, BODIPY PC-A2 QFRET fluorescence. actives 34% (n = 2,000). shares compounds with sPLA2-III inh;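 active = mean inhibition across triplicates above the hit cutoff set in the earlier primary screen, cut at about 19% in these data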;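 also: 0% = enzyme with DMSO and 100% = DMSO wells lacking enzyme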
# BODIPY interf – 535nm fluorescence interference, HGIII-sPLA2 counter-screen | shares compounds with sPLA2-III inh | inhibition, % at 12.2 µM | AID 743282 | actives 8.5% (n = 2,000) | BODIPY FL product fluorescence interference, QFRET;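 active = average inhibition above the solvent-only control mean plus 3 SD, cut at about 6% in these data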;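 also: 0% = DMSO with substrate plus product and 100% = DMSO with substrate alone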
# 535nm interf DR – counter-screen for HGIII-sPLA2 inhibitors: 535nm fluorescence interference, dose response; shares compounds with sPLA2-III inh; BODIPY FL product fluorescence interference, cell-free; IC50, µM; 240 tested, under 10 active; AID 743455;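 active = IC50 at or below 10 µM; inactive = IC50 above 10 µM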
# The depositor's hits bear a star; i = inactive; / = no result shown.
SMILES,PLC-gamma1 inh,PLC-beta3 inh,sPLA2-III inh,ASAP1 GAP inh,ARFGAP1 inhibitor,sPLA2 confirm,BODIPY interf,others
CC1=NN(c2ccccc2)C(=O)/C1=C\c1ccc(Br)s1,1,5,6,-6,1,/,/,
CCCCOC(=O)Nc1ccc(S(=O)(=O)Nc2nccs2)cc1,0,-3,-10,1,16,/,/,
CCc1ccc(CNCC(=O)N2CCC3(CC2)OCCO3)s1,2,0,7,/,/,/,/,
CCC(=O)Nc1c(C(=O)N2CCN(c3ccccn3)CC2)cnn1-c1ccc(C)cc1,0,2,22*,8,13,-1,-9,
CCC(=O)Nc1c(C(=O)N2CCN(c3ccccn3)CC2)cnn1-c1ccc(Cl)cc1,0,2,2,-5,1,/,/,
Cc1ccc(C2CC2C(=O)NNC(=S)Nc2cccc(Cl)c2)cc1 (stereo not given),7,4,23*,-12,7,-9,10.0*,
C/C(=N\NC(=O)c1ccc(N(C)C)cc1)c1ccc(C)c(C)c1,-25,-38,31*,6,6,6,-2,
CCOc1cc(N2CCOCC2)c(OCC)cc1NC(=O)c1ccc(OCc2c(C)noc2C)c(OC)c1,2,-1,20*,3,-6,4,-30,
CCOC(=O)[C@@]12CCCC3=C1N(CCC3)C(=O)[C@H]2CC(=O)NCCC(C)C,1,-1,3,/,/,/,/,
CC(=O)N[C@H]1C[C@@H]2O[C@H](CO)CC[C@@H]2O[C@@H]1CCc1ccc(-c2ccc(F)cc2)cc1,1,-3,-2,/,/,/,/,
CCCCc1ccc(NC(=S)N2CCCC2)cc1,-2,-2,20*,-15,18,10,-9,
CCOC(=O)CC[C@@H]1CC[C@]2(CCCN(Cc3ccc(Cl)cc3)C2)O1,-1,-5,12,/,/,/,/,
CCCN1CCS(=O)(=O)N(Cc2cn(Cc3ccc(F)cc3)nn2)C(C(=O)OC)C1 (stereo not given),1,0,6,/,/,/,/,
O=[N+]([O-])c1ccccc1/C=N/n1c(C2CCCCC2)n[nH]c1=S,9,-4,20*,0,2,28*,5,535nm interf DR=>122
COc1ccc(NC(=S)NNC(=O)C2CC2c2ccc(C)cc2)cc1 (stereo not given),1,6,21*,1,1,22*,-1,
O=C(Nc1nnc(SCC(=O)N2CCCc3ccccc32)s1)c1ccc2ccccc2c1,5,-4,20*,6,-4,-49,-9,
CCn1cc(C(=O)O)c(=O)c2cnc(N3CCN(C(=S)NC(=O)c4ccc(F)c(F)c4)CC3)nc21,4,-8,4,2,-4,/,/,
COCCCNC(=O)C[C@@H]1C(=O)N(CCc2ccc(Cl)cc2)C2=CCCCC[C@]21C(=O)OC,4,-1,5,/,/,/,/,
Cc1c(-n2c(SCC(=O)O)nnc2-c2ccccc2Br)c(=O)n(-c2ccccc2)n1C,1,-2,3,0,4,/,/,
O=C(NNC(=S)Nc1ccc(F)cc1)C1CC1c1ccc(Cl)cc1 (stereo not given),3,-34,20*,-2,-1,35*,0,535nm interf DR=>122
Cc1ccc(CNC(=O)CCn2nc(-c3ccc(Cl)cc3)ccc2=O)cc1,1,-1,3,-6,5,/,/,
COc1ccc(-c2sc3ccccc3c2/C=C/c2ccc(N)cc2)cc1,-412,i,22*,9,6,28*,13*,
C=CCNc1cc(=O)n(Cc2ccccc2)c(=O)[nH]1,-6,-11,19*,9,0,-2,-3,
COc1ccc(-n2cnc3c(N)nc(N)nc32)cc1,-2,-2,20*,7,-6,-2,-5,
O=C(CNS(=O)(=O)c1ccc(Br)s1)N1CCN(c2ccccn2)CC1,-2,1,1,/,/,/,/,
CN(CCOC(=O)c1cc2ccccc2o1)C1CN(Cc2cn(Cc3cccc(F)c3)nn2)S(=O)(=O)C1 (stereo not given),1,-2,2,/,/,/,/,
